pIC50: −log10 of the molar value.

For series [1], the system named is Staphylococcus aureus. Description: Inhibition of Staphylococcus aureus ATCC 6538 planktonic growth at 250 uM after 24 hrs by microbroth dilution method. (In general: In broth dilution the organism is exposed to a series of concentrations in liquid medium.)
Series [2] relates to Staphylococcus aureus. The series can be described thus: Inhibition of Staphylococcus aureus ATCC 29213 planktonic growth at 250 uM after 24 hrs by microbroth dilution method.
Series [3] has as its system Staphylococcus aureus. The series can be described thus: Antibiofilm activity against Staphylococcus aureus ATCC 29213 after 24 hrs by crystal-violet stain based assay. The format is functional. As to conditions: ATCC 29213, 24 h. The essentials: (§1)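 Biofilm prevention: diluted bacterial suspension (OD about 0.040 at 570 nm) with sub-MIC concentrations from 300 to 0.3 added at time zero, 37 °C for 24 h in 24-well polystyrene plates. Wells washed three times with PBS, stained with 0.1% crystal violet for 30 min, and the stain redissolved in ethanol. OD read at 600 nm. Percent inhibition taken against untreated control wells. Triplicate, repeated at least twice.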

Series [4] concerns Staphylococcus aureus. Description: Inhibition of Staphylococcus aureus ATCC 25923 planktonic growth at 250 uM after 24 hrs by microbroth dilution method.
The subject of series [5] is Staphylococcus aureus. The series can be described thus: Antibiofilm activity against Staphylococcus aureus ATCC 25923 after 24 hrs by crystal-violet stain based assay. The format is functional. To be noted: ATCC 25923, 24 h. The essentials:
as §1

Series [6] concerns Staphylococcus aureus. Description: Antibiofilm activity against Staphylococcus aureus ATCC 6538 after 24 hrs by crystal-violet stain based assay. Format: functional. As to conditions: ATCC 6538, 24 h. The essentials: as §1
Series [7] relates to Staphylococcus aureus. Description: Antibiofilm activity against Staphylococcus aureus ATCC 6538 after 24 hrs by safranin staining based assay. The format is functional. As to conditions: ATCC 6538, 24 h.
Series [8] relates to Staphylococcus aureus. Description: Antibiofilm activity against Staphylococcus aureus ATCC 29213 after 24 hrs by safranin staining based assay. The format is functional. As to conditions: ATCC 29213, 24 h.
Series [9] concerns Staphylococcus aureus. The series can be described thus: Antibiofilm activity against Staphylococcus aureus ATCC 25923 after 24 hrs by safranin staining based assay. The format is functional. As to conditions: ATCC 25923, 24 h.
In series [10] the test system is Staphylococcus aureus. Description: Antivirulence activity against Staphylococcus aureus ATCC 29213 infected in Galleria mellonella larvae assessed as increase in larvae survival at 1 mg/kg administered as single dose pretreated for 1 hr followed by bacterial infection measured every 24 hrs for 72 hrs relative to control. Format: functional. In a few lines: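 Galleria mellonella larvae given a single 1 mg/kg injection in PBS with 3% DMSO 1 h before inoculation with live S. aureus ATCC 29213, injected into alternate prolegs. Controls: untouched larvae, uninfected vehicle-injected larvae, uninfected compound-treated larvae, and vehicle-pretreated infected larvae. Larvae held at 37 °C, survival checked at 24, 48 and 72 h. Three replicates of four larvae per group, Tukey post hoc test.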

Series [11] is described as follows: Toxicity in Galleria mellonella assessed as effect on larval survival at 1 mg/kg administered as single dose measured every 24 hrs for 72 hrs. Format: organism-based. As to conditions: in vivo. In a few lines:
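Larvae held at 37 °C and given a single 1 mg/kg injection in PBS with 3% DMSO. Controls were untreated larvae and vehicle-injected larvae. Three replicates of four larvae per group. Survival checked at 24, 48 and 72 h after injection. Results given as mean with SD and compared by post hoc Tukey test (P < 0.05).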

Series [12] can be described thus: Toxicity in Galleria mellonella assessed as effect on time to pupation at 1 mg/kg administered as single dose measured every 24 hrs for 72 hrs. Format: organism-based. As to conditions: in vivo. The essentials: (§2)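 Uninfected larvae given a single 1 mg/kg injection in PBS with 3% DMSO, alongside untreated and vehicle-only groups, three replicates of four larvae each. Larvae kept in starvation and monitored for weight loss and time to pupation/chrysalis formation as sub-lethal endpoints. Groups compared statistically.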

Series [13] is described as follows: Toxicity in Galleria mellonella assessed as effect on larval weight at 1 mg/kg administered as single dose measured every 24 hrs for 72 hrs. The format is organism-based. To be noted: in vivo. In a few lines:
as §2

By pIC50 is commonly meant −log10 of the IC50, conventionally taken in molar units. Regarding `CCOC(=O)c1cnn(-c2ccccc2)c1N`, the “growth inhibition (GI)” value with Staphylococcus aureus [1], in the series on Staphylococcus aureus [2] and in the series on Staphylococcus aureus [4] was “Non-Toxic” each time. In addition, the negative-log IC50 (pIC50) in the series with Staphylococcus aureus [3] is 4.47; in the series on Staphylococcus aureus [5] it was 3.65; with Staphylococcus aureus [6] it was 4.02.

With `CCOC(=O)/C(=N/Nc1cccc(C)c1)C(=O)c1cc(C)nn1CC`, the pIC50 was 4.37 with Staphylococcus aureus [7], 5.77 in the series with Staphylococcus aureus [8] and 5.00 in the series with Staphylococcus aureus [9].

Regarding `CCOC(=O)/C(=N/Nc1ccccc1F)C(=O)c1cc(C)nn1CC`, the pIC50 in the series with Staphylococcus aureus [7] is 6.05; with Staphylococcus aureus [8], 4.89; in the series with Staphylococcus aureus [9] it was 4.38.

For `Cc1c(C(=O)Nc2ccccc2)cnn1-c1cccc([N+](=O)[O-])c1`, the “growth inhibition (GI)” value in the series on Staphylococcus aureus [1], in the series with Staphylococcus aureus [2] and in the series on Staphylococcus aureus [4] was “Non-Toxic” throughout. Further, the figures for the pIC50 with Staphylococcus aureus [3], in the series with Staphylococcus aureus [5] and in the series on Staphylococcus aureus [6] were 4.34, 4.19 and 4.05, respectively.

`CCn1nc(C)cc1C(=O)/C(=N\Nc1cccc(Cl)c1)C(=O)O`: the pIC50 is 4.96 with Staphylococcus aureus [7], 4.80 in the series on Staphylococcus aureus [8] and 4.70 with Staphylococcus aureus [9].

For the compound `CCOC(=O)c1cnn(-c2ccc(S(N)(=O)=O)cc2)c1N`, the “growth inhibition (GI)” value in the series with Staphylococcus aureus [1], in the series on Staphylococcus aureus [2] and with Staphylococcus aureus [4] was “Non-Toxic” in each case. Moreover, the pIC50 was 4.55 in the series with Staphylococcus aureus [3], 4.11 with Staphylococcus aureus [5] and 3.85 in the series on Staphylococcus aureus [6].

As to `CCOC(=O)c1cn[nH]c1N`, the “growth inhibition (GI)” value in the series with Staphylococcus aureus [1], with Staphylococcus aureus [2] and in the series on Staphylococcus aureus [4] was “Non-Toxic” throughout. The pIC50 with Staphylococcus aureus [3] is 4.08; in the series with Staphylococcus aureus [5] it was 3.67; with Staphylococcus aureus [6] it was 4.07.

For `Cc1c(C(=O)Nc2ccccc2)cnn1-c1cc(F)ccc1F`, the “growth inhibition (GI)” value in the series on Staphylococcus aureus [1], with Staphylococcus aureus [2] and with Staphylococcus aureus [4] was “Non-Toxic” throughout. Moreover, the negative logarithm of the IC50 (pIC50) in the series with Staphylococcus aureus [3] is 4.05; with Staphylococcus aureus [5] it was 4.21; in the series with Staphylococcus aureus [6], 4.09.

With `CCOC(=O)c1cnn(C)c1N`, the “growth inhibition (GI)” value with Staphylococcus aureus [1], with Staphylococcus aureus [2] and in the series on Staphylococcus aureus [4] was “Non-Toxic” in each case. Further, the figures for the pIC50 with Staphylococcus aureus [3] and in the series on Staphylococcus aureus [5] were 3.82 and 3.80, respectively.

As to `Cc1c(C(=O)Nc2ccccc2)cnn1-c1cccc(Cl)c1`, the “growth inhibition (GI)” value with Staphylococcus aureus [1], with Staphylococcus aureus [2] and in the series on Staphylococcus aureus [4] was “Non-Toxic” in each case. The figures for the pIC50 in the series on Staphylococcus aureus [3], in the series with Staphylococcus aureus [5] and in the series with Staphylococcus aureus [6] were 3.77, 3.79 and 3.99, respectively.

Turning to `CCOC(=O)c1cnn(-c2ccccn2)c1N`, the “growth inhibition (GI)” value in the series on Staphylococcus aureus [1], in the series on Staphylococcus aureus [2] and in the series on Staphylococcus aureus [4] was “Non-Toxic” each time. Moreover, the values for the pIC50 in the series on Staphylococcus aureus [3], in the series on Staphylococcus aureus [5] and with Staphylococcus aureus [6] were 4.51, 3.99 and 4.04, respectively.

For `CC(=O)/C(=C\NNc1cc(Cl)ccc1Cl)C(=O)Nc1ccccc1`, the “growth inhibition (GI)” value in the series on Staphylococcus aureus [1], with Staphylococcus aureus [2] and in the series on Staphylococcus aureus [4] was “Non-Toxic” each time. The “fold change (FC)” value in the series with Staphylococcus aureus [10] was determined as 1.6. The Activity result in [11], in series [12] and in [13] was “Non-Toxic” in each case. Further, the pIC50 in the series with Staphylococcus aureus [3] is 5.60; with Staphylococcus aureus [5], 5.64; in the series with Staphylococcus aureus [6], 4.49.

In the case of `Cc1c(C(=O)Nc2ccccc2)cnn1-c1ccc(C(F)(F)F)cc1`, the “growth inhibition (GI)” value with Staphylococcus aureus [1], with Staphylococcus aureus [2] and in the series with Staphylococcus aureus [4] was “Non-Toxic” throughout. Also, the results for the pIC50 in the series on Staphylococcus aureus [3] and in the series with Staphylococcus aureus [5] were 4.34 and 4.19, respectively.

Turning to `Cc1c(C(=O)Nc2ccccc2)cnn1-c1ccc([N+](=O)[O-])cc1`, the “growth inhibition (GI)” value in the series on Staphylococcus aureus [1], with Staphylococcus aureus [2] and in the series with Staphylococcus aureus [4] was “Non-Toxic” each time. Moreover, the pIC50 in the series with Staphylococcus aureus [3] is 3.90; with Staphylococcus aureus [5], 3.36; with Staphylococcus aureus [6] it was 4.26.

As to `Cc1c(C(=O)Nc2ccccc2)cnn1-c1ccccc1`, the “growth inhibition (GI)” value in the series on Staphylococcus aureus [1], in the series on Staphylococcus aureus [2] and in the series on Staphylococcus aureus [4] was “Non-Toxic” in each case. In addition, the pIC50 with Staphylococcus aureus [3] is 3.51; with Staphylococcus aureus [5] it was 3.95; in the series on Staphylococcus aureus [6], 4.11.

Regarding `Cc1c(C(=O)Nc2ccccc2)cnn1-c1cc(Cl)ccc1Cl`, the “growth inhibition (GI)” value in the series with Staphylococcus aureus [1], in the series with Staphylococcus aureus [2] and in the series on Staphylococcus aureus [4] was “Non-Toxic” in each case. For the same compound, the pIC50 is 4.28 with Staphylococcus aureus [3] and 4.04 in the series on Staphylococcus aureus [5].

`Cc1cc(C(=O)Nc2ccccc2)n(-c2ccccc2)n1`: the “growth inhibition (GI)” value in the series with Staphylococcus aureus [1], with Staphylococcus aureus [2] and in the series with Staphylococcus aureus [4] was “Non-Toxic” in each case. Moreover, the results for the negative logarithm of the IC50 (pIC50) with Staphylococcus aureus [3], in the series on Staphylococcus aureus [5] and in the series with Staphylococcus aureus [6] were 3.91, 4.13 and 4.27, respectively.

With `CCOC(=O)c1c(C)n[nH]c1N`, the “growth inhibition (GI)” value with Staphylococcus aureus [1], in the series on Staphylococcus aureus [2] and with Staphylococcus aureus [4] was “Non-Toxic” in each case. For the same compound, the pIC50 in the series with Staphylococcus aureus [3] is 4.21; in the series with Staphylococcus aureus [5], 3.42; with Staphylococcus aureus [6] it was 4.09.

Turning to `Cc1c(C(=O)Nc2ccccc2)cnn1-c1ccc(Cl)cc1`, the “growth inhibition (GI)” value with Staphylococcus aureus [1], with Staphylococcus aureus [2] and in the series with Staphylococcus aureus [4] was “Non-Toxic” each time. The pIC50 in the series on Staphylococcus aureus [3] was 4.42; with Staphylococcus aureus [5], 3.26; in the series with Staphylococcus aureus [6], 4.52.

In the case of `Cc1cc(C(=O)Nc2ccccc2)nn1-c1ccccc1`, the “growth inhibition (GI)” value with Staphylococcus aureus [1], in the series with Staphylococcus aureus [2] and in the series on Staphylococcus aureus [4] was “Non-Toxic” throughout. Besides, the pIC50 is 4.27 with Staphylococcus aureus [3], 4.12 with Staphylococcus aureus [5] and 4.19 with Staphylococcus aureus [6].

These data come from ChEMBL document CHEMBL3872202, “Synthesis and biofilm formation reduction of pyrazole-4-carboxamide derivatives in some Staphylococcus aureus strains” (Eur J Med Chem, 2016).
